The target of experiment [1] is Ribonucleotide reductase large subunit R1 (Herpes simplex virus). The experiment can be described thus: Inhibitory effect was evaluated on Herpes simplex virus (HSV) ribonucleotide reductase (RR) enzyme.
Experiment [2] concerns BHK-21. The experiment is described as follows: Effective concentration was evaluated against HSV-2 by using serum starved baby hamster kidney cells in a colorimetric viral yield assay. In kind it is functional, cell-based. To be noted: Mesocricetus auratus. The method in brief:
(§1)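 Viral yield in serum-starved BHK cells, read colorimetrically. EC50 reported as mean of at least three separate determinations with standard deviation. Cytotoxicity measured in parallel by MTT (tetrazolium) metabolic assay to give CC50.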

Experiment [3] relates to BHK-21. The experiment is described as follows: Effective concentration was evaluated against HSV-1 by using serum starved baby hamster kidney cells in a colorimetric viral yield assay. In kind it is functional, cell-based. The conditions noted are these: Mesocricetus auratus. The method, boiled down: as §1

Experimental findings from ChEMBL document CHEMBL1129444, “Peptidomimetic inhibitors of herpes simplex virus ribonucleotide reductase with improved in vivo antiviral activity” (J Med Chem, 1996) are described below.

The term pIC50 denotes −log10 of the IC50, conventionally taken in molar units. As usually defined, the pEC50 is the negative decadic logarithm of the EC50, by convention in mol/L. A low value points to a large EC50.

Structures are written as SMILES. pEC50, pIC50: −log10 of the molar value. *1 amine or outer side, *2 acyl side, *3 side chain or, on linkers, in order; H or OH if unused. Where a SMILES comes first, the peptide text is derived from it. [ ]: non-standard residue; d: D form. The star is where a group is joined. Asp(3,3-(CH2)4) = N[C@H](C(=O)O)C1(C(=O)O)CCCC1; Dibenzylacetyl = O=C(C(Cc1ccccc1)Cc1ccccc1)*; Leu(γ-Me)ol = CC(C)(C)C[C@@H](CO)N*; tBuAla = CC(C)(C)C[C@H](N)C(=O)O; Tle = CC(C)(C)[C@H](N)C(=O)O; NMeV = CN[C@H](C(=O)O)C(C)C; X1 = CC[C@@H](N*)C(C)(C)C; NH(3-pentyl) = CCC(CC)N*; Pyrrolidide = C1CCN(*)C1; NHcHex = C1CCC(N*)CC1; CO = O=C([*:1])[*:2]; X2 = CCCC(CCC)N*; NHiPr = CC(C)N*

In the case of `CC(C)C[C@H](NC(=O)[C@H](CC(=O)O)NC(=O)[C@H](CC(=O)N1CCCC1)NC(=O)[C@@H](NC(=O)NC1[C@@H](C)CCC[C@@H]1C)C(C)C)C(=O)O.CC(C)C[C@H](NC(=O)[C@H](CC(=O)O)NC(=O)[C@H](CC(=O)N1CCCC1)NC(=O)[C@@H](NC(=O)NC1[C@H](C)CCC[C@H]1C)C(C)C)C(=O)O`, the pIC50 in experiment [1] was 7.70. Still for that read-out and setting: the value for `CCC(CC)NC(=O)N[C@H](C(=O)N[C@@H](CC(=O)N1CCCC1)C(=O)N[C@@H](CC(=O)O)C(=O)N[C@H](C)C(C)(C)C)C(C)(C)C` was 7.57.

In turn, `CCC(CC)NC(=O)N[C@H](C(=O)N[C@@H](CC(=O)N1CCCC1)C(=O)N[C@@H](CC(=O)O)C(=O)NCCC(C)(C)C)C(C)(C)C` had a negative-log IC50 (pIC50) in experiment [1] of 7.00. On to `CC[C@@H](NC(=O)[C@@H](NC(=O)[C@@H](CC(=O)[C@@H](NC(=O)N[C@@H]1[C@H](C)CCC[C@@H]1C)C(C)(C)C)CC(=O)N1CCCC1)C1(C(=O)O)CCCC1)C(C)(C)C`, for which the pEC50 in experiment [2] was 4.10; in experiment [3] it was 4.30. Turning to `CCC(CC)NC(=O)N[C@H](C(=O)N[C@@H](CC(=O)N1CCCC1)C(=O)N[C@@H](CC(=O)O)C(=O)NCC(C)(C)C)C(C)(C)C`, the pIC50 in experiment [1] was 7.40. Still for that read-out and setting: in the case of `CCC(CC)NC(=O)N[C@H](C(=O)N[C@@H](CC(=O)N1CCCC1)C(=O)N[C@@H](CC(=O)O)C(=O)NCC(C)C)C(C)(C)C` it was 5.72; in that of `CCC(CC)NC(=O)N[C@H](C(=O)N[C@@H](CC(=O)C(C)(C)C)C(=O)N[C@@H](CC(=O)O)C(=O)N[C@@H](CC(C)C)C(=O)O)C(C)(C)C`, 8.52. As to `C[C@@H]1CCC[C@H](C)[C@@H]1NC(=O)N[C@H](C(=O)C[C@@H](CC(=O)C(C)(C)C)C(=O)N[C@H](C(=O)NCC(C)(C)C)C1(C(=O)O)CCCC1)C(C)(C)C`, the negative logarithm of the EC50 (pEC50) in experiment [2] is 4.59; in experiment [3], 4.77. With `CCC(CC)NC(=O)N[C@H](C(=O)C[C@@H](CC(=O)N1CCCC1)C(=O)N[C@@H](CC(=O)O)C(=O)N[C@@H](CC(C)C)C(=O)O)C(C)(C)C`, the pIC50 in experiment [1] is 8.15. On to `CCC(CC)NC(=O)N[C@H](C(=O)N[C@@H](CC(=O)N1CCCC1)C(=O)N[C@@H](CC(=O)O)C(=O)N[C@@H](C)C(C)(C)C)C(C)(C)C`, for which the negative logarithm of the IC50 (pIC50) in experiment [1] is 5.57. Against the preceding compound, the pIC50 is 2.58 log units lower. Still for that read-out and setting: in the case of `CCC(CC)NC(=O)N[C@H](C(=O)N[C@@H](CC(=O)N1CCCC1)C(=O)N[C@@H](CC(=O)O)C(=O)N[C@H](CO)CC(C)(C)C)C(C)(C)C` it was 8.22; in that of `CCC(CC)NC(=O)N[C@H](C(=O)N[C@@H](CC(=O)N1CCCC1)C(=O)N[C@@H](CC(=O)O)C(=O)NCCC(C)C)C(C)(C)C`, 6.46. For `CC[C@@H](NC(=O)[C@@H](NC(=O)[C@H](CC(=O)N1CCCC1)NC(=O)[C@@H](NC(=O)N[C@@H]1[C@H](C)CCC[C@@H]1C)C(C)(C)C)C1(C(=O)O)CCCC1)C(C)(C)C`, the pEC50 is 4.40 in experiment [2] and 4.55 in experiment [3]. Taken in the same sequence, the figures for `CCCC(CCC)NC(=O)N[C@H](C(=O)C[C@@H](CC(=O)C(C)(C)C)C(=O)N[C@H](C(=O)N[C@H](CC)C(C)(C)C)C1(C(=O)O)CCCC1)C(C)(C)C` were 5.30 and 5.22. `CCC(CC)NC(=O)N[C@H](C(=O)C[C@@H](CC(=O)C(C)(C)C)C(=O)N[C@@H](CC(=O)O)C(=O)N[C@@H](CC(C)C)C(=O)O)C(C)(C)C`: the negative-log IC50 (pIC50) in experiment [1] is 8.30.

In the case of `CCC(CC)NC(=O)N[C@H](C(=O)N[C@@H](CC(=O)N1CCCC1)C(=O)N[C@@H](CC(=O)O)C(=O)N[C@@H](CC)C(C)(C)C)C(C)(C)C`, in experiment [1], the pIC50 was 5.70. In the case of `CC[C@@H](NC(=O)[C@@H](NC(=O)[C@H](CC(=O)C(C)(C)C)NC(=O)[C@@H](NC(=O)N[C@@H]1[C@H](C)CCC[C@@H]1C)C(C)(C)C)C1(C(=O)O)CCCC1)C(C)(C)C`, the negative logarithm of the EC50 (pEC50) in experiment [2] and in experiment [3] was 4.89 in each case. In the case of `CC[C@@H](NC(=O)[C@@H](NC(=O)[C@@H](CC(=O)[C@@H](NC(=O)N[C@@H]1[C@H](C)CCC[C@@H]1C)C(C)(C)C)CC(=O)C(C)(C)C)C1(C(=O)O)CCCC1)C(C)(C)C`, the pEC50 in experiment [2] is 5.15; in experiment [3], 5.22.

As to `C[C@@H]1CCC[C@H](C)[C@@H]1NC(=O)N[C@H](C(=O)C[C@@H](CC(=O)C(C)(C)C)C(=O)N[C@H](C(=O)N[C@H](CO)CC(C)(C)C)C1(C(=O)O)CCCC1)C(C)(C)C`, the pEC50 in experiment [2] and in experiment [3] was 4.59 in each case. For the compound `CC[C@@H](NC(=O)[C@@H](NC(=O)[C@@H](CC(=O)[C@@H](NC(=O)[C@H](C(C)C)N(C)C(=O)C(Cc1ccccc1)Cc1ccccc1)C(C)(C)C)CC(=O)C(C)(C)C)C1(C(=O)O)CCCC1)C(C)(C)C`, the pEC50 in experiment [2] is 5.80; in experiment [3], 5.89.

As for `CCC(CC)NC(=O)N[C@H](C(=O)N[C@@H](CC(=O)N1CCCC1)C(=O)N[C@@H](CC(=O)O)C(=O)N[C@H](CC)C(C)(C)C)C(C)(C)C`, the pIC50 in experiment [1] was 7.74. On to `CC[C@@H](NC(=O)[C@@H](NC(=O)[C@H](CC(=O)N1CCCC1)NC(=O)[C@@H](NC(=O)[C@H](C(C)C)N(C)C(=O)C(Cc1ccccc1)Cc1ccccc1)C(C)(C)C)C1(C(=O)O)CCCC1)C(C)(C)C` (Dibenzylacetyl-[NMeV][Tle]D(Pyrrolidide)[Asp(3,3-(CH2)4)]-X1), for which the pEC50 in experiment [2] is 5.74; in experiment [3] it was 6.10. Taken in the same sequence, the figures for `CC(C)[C@@H](C(=O)N[C@H](C(=O)N[C@@H](CC(=O)N1CCCC1)C(=O)N[C@H](C(=O)N[C@H](CO)CC(C)(C)C)C1(C(=O)O)CCCC1)C(C)(C)C)N(C)C(=O)C(Cc1ccccc1)Cc1ccccc1` (Dibenzylacetyl-[NMeV][Tle]D(Pyrrolidide)[Asp(3,3-(CH2)4)]-{Leu(γ-Me)ol}) were 5.38 and 5.51. `CC(C)C[C@H](NC(=O)[C@H](CC(=O)O)NC(=O)[C@H](CC(=O)N1CCCC1)NC(=O)[C@@H](NC(=O)NC1[C@H](C)CCC[C@@H]1C)C(C)C)C(=O)O` (stereo in doubt; 7) gave a pIC50 in experiment [1] of 7.26. Still for that read-out and setting: the value for `CC(C)C[C@H](NC(=O)[C@H](CC(=O)O)NC(=O)[C@H](CC(=O)N1CCCC1)NC(=O)[C@@H](NC(=O)NC1[C@H](C)CCC[C@@H]1C)C(C)C)C(=O)O` (stereo in doubt; 9) was 8.70; that for `CCC(CC)NC(=O)N[C@H](C(=O)N[C@@H](CC(=O)N1CCCC1)C(=O)N[C@@H](CC(=O)O)C(=O)N[C@@H](CC(C)C)C(=O)O)C(C)C` ({NH(3-pentyl)-CO}-VD(Pyrrolidide)DL-OH) was 7.82.

For the compound `CCC(CC)NC(=O)N[C@H](C(=O)N[C@@H](CC(=O)N1CCCC1)C(=O)N[C@@H](CC(=O)O)C(=O)N[C@@H](CC(C)C)C(=O)O)C(C)(C)C` ({NH(3-pentyl)-CO}-[Tle]D(Pyrrolidide)DL-OH), the pIC50 in experiment [1] is 8.52. Compared with the last compound, the pIC50 is 0.70 log units higher.

`CCC(CC)NC(=O)N[C@H](C(=O)N[C@@H](CC(=O)N1CCCC1)C(=O)N[C@@H](CC(=O)O)C(=O)N[C@@H](CC(C)(C)C)C(=O)O)C(C)(C)C` ({NH(3-pentyl)-CO}-[Tle]D(Pyrrolidide)D[tBuAla]-OH) showed a negative logarithm of the IC50 (pIC50) in experiment [1] of 9.22. Consider `CC(C)C[C@H](NC(=O)[C@H](CC(=O)O)NC(=O)[C@H](CC(=O)N1CCCC1)NC(=O)[C@@H](NC(=O)NC1CCCCC1)C(C)C)C(=O)O` ({NHcHex-CO}-VD(Pyrrolidide)DL-OH), for which the negative-log IC50 (pIC50) in experiment [1] is 6.30. In turn, `CC(C)C[C@H](NC(=O)[C@H](CC(=O)O)NC(=O)[C@H](CC(=O)N1CCCC1)NC(=O)[C@@H](NC(=O)NC(C)C)C(C)C)C(=O)O` ({NHiPr-CO}-VD(Pyrrolidide)DL-OH) gave a negative logarithm of the IC50 (pIC50) in experiment [1] of 6.36. Turning to `CCCC(CCC)NC(=O)N[C@H](C(=O)N[C@@H](CC(=O)N1CCCC1)C(=O)N[C@@H](CC(=O)O)C(=O)N[C@@H](CC(C)C)C(=O)O)C(C)C` ({X2-CO}-VD(Pyrrolidide)DL-OH), the negative logarithm of the IC50 (pIC50) in experiment [1] was 8.15. `Nc1nc2c(ncn2COCCO)c(=O)[nH]1` [ACYCLOVIR]: the pEC50 in experiment [2] and in experiment [3] was 5.70 throughout.
